Values joined by “and” are separate entries in the source; they are usually repeats but may differ in a detail not shown here. Identical values can stand only once.
Experiments:
SP6 RNA polymerase = molecular target: T1, SP6 RNA polymerase (Enterobacteria phage SP6, UniProt P06221); test: Efficiency of cap analog incorporation into short RNA25 in IVT; type: biochemical; conditions: RNA25nt, densitometry
T1 sequence (P06221 1-874): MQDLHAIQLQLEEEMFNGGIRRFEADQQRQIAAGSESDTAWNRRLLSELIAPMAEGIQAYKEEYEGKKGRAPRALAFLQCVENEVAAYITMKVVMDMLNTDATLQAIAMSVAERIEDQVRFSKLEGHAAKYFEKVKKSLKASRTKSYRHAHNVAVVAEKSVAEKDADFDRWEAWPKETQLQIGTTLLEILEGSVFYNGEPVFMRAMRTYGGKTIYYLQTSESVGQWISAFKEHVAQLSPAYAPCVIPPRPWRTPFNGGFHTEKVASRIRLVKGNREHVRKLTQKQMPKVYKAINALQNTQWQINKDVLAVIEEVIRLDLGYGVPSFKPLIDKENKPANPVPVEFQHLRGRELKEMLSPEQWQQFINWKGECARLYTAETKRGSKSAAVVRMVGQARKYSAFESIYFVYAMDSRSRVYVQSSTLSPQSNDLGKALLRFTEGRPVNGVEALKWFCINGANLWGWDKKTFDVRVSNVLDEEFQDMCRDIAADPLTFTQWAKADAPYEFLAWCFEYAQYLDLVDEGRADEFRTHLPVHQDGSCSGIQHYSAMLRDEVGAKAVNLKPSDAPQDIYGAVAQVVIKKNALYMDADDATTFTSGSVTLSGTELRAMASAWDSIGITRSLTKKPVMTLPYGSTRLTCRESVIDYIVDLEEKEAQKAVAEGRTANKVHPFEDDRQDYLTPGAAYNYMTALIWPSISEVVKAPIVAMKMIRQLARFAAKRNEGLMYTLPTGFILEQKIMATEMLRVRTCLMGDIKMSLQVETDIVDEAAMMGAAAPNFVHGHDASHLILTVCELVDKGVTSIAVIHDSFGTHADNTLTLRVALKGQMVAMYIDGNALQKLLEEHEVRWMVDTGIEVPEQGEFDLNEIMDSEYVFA
How it was run: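 DNase I digestion. 3′ ends trimmed with DNAzyme (30 pmol per 400 ng RNA, 50 mM Tris pH 7.4, 50 mM MgCl2, 1 h, 37°C), giving 25-nt RNA. Capped versus uncapped pppRNA bands quantified densitometrically.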

[1] = test system: Rabbit reticulocyte lysate; test: Translation of luciferase mRNA capped with cap analogs in RRL system; type: biochemical; conditions: for Relative cap-dependent translation efficiency / Relative translation efficiency: Rabbit reticulocyte lysate; for Relative cap-dependent translation efficiency: relative to m^7GpppG; for Relative translation efficiency: relative to m^7GpppG-capped transcript
How it was run: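 Firefly luciferase mRNA made by SP6 transcription of PCR template, 1 h at 37°C, with 0.5 mM ATP/CTP/UTP, 0.1 mM GTP, 0.5 mM cap analog (cap:GTP 5:1). Then DNase I treatment. Translated in 40% Flexi rabbit reticulocyte lysate with 0.01 mM amino acids, 0.9 mM Mg acetate, 190 mM K acetate. Lysate preincubated 60 min at 30°C, then 60 min with mRNA. Luciferase luminescence expressed relative to m7GpppG-capped mRNA.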

[2] = test system: cap-dependent translation; conditions: translation inhibition; ref Wojcik et al. 2021; cited from earlier work
hNudt16 = hNudt16 (Homo sapiens, UniProt Q96DE0); test: 5′ cap hydrolysis of analog-capped RNA25 with hNudt16; type: biochemical; conditions: 30 min reaction with hNudt16; for % of hydrolysis SP6 product: RNA made with SP6 polymerase; for % of hydrolysis T7 product: RNA made with T7 polymerase
How it was run: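 Substrate: 50 ng 25-nt cap-analog RNA with trimmed 3′ ends. Digested with 2.5 µM hNudt16 in 40 mM Tris pH 7.9, 100 mM NaCl, 6 mM MgCl2, 2 mM DTT for 30 min at 37°C. Stopped with formamide loading dye, 5 min at 75°C. Run on 15% polyacrylamide/7 M urea, SYBR Gold stain. Hydrolysis = densitometric % loss of capped band; mean ± SD, three experiments. Orientation inferred from hydrolysis pattern.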

murine eIF4E = murine eIF4E (Mus musculus, UniProt P63073); test: Thermal stability of eIF4E by DSF in the presence of cap analogs; type: binding; conditions: for Tm (at 100 μM of ligand): murine eIF4E, 100 μM ligand, apo form 38.42; for ΔTm (at 100 μM of ligand): in relation to eIF4E in apo form
How it was run: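 Murine eIF4E (aa 28–217), 4 μM final, with 5× SYPRO Orange in HEPES/KOH pH 7.2, 100 mM KCl, 0.5 mM EDTA, 1 mM DTT. Test compound at 100 μM final (single point) or 1–100 μM series. Heated 22–95°C at 0.5°C/30 sec, fluorescence read each step. Normalized signal fitted to a two-state denaturation model for Tm. ΔTm is relative to apo eIF4E. Apparent Kd is from ΔTm change with rising ligand concentration.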

[3] = molecular target: cap-dependent translation in RRL system; type: biochemical, rabbit; conditions: inhibition of ARCA-mRNA luciferase translation in RRL system; mean ± SD
How it was run: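 Flexi rabbit reticulocyte lysate preincubated 60 min at 30°C under cap-dependent conditions. Then m2^7,3′O GpppG-capped firefly luciferase mRNA was added together with increasing concentrations of cap analog, and incubated a further 60 min at 30°C. Luminescence read immediately. IC50 by nonlinear regression; mean ± SD of ≥3 independent replicates. Ratio expresses IC50 relative to m7GpppG control.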

hNudt16, sequence (Q96DE0 whole entry): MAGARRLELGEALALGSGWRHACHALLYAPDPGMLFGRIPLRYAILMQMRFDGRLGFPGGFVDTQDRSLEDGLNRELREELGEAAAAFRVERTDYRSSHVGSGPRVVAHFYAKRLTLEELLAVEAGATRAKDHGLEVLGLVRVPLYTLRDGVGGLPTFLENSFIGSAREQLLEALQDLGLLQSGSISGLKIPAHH
murine eIF4E, sequence (P63073 28-217): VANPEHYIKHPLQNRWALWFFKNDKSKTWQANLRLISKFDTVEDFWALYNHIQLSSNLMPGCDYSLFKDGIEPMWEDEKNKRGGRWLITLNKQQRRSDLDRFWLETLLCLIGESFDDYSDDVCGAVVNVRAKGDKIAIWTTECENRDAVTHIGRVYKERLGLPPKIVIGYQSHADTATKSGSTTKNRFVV

Structure (SMILES) | capped fraction (capping efficiency) (SP6 RNA polymerase) [%] | Relative cap-dependent translation efficiency [1] | Relative translation efficiency [1] | IC50 [2] [µM] | % of hydrolysis SP6 product (hNudt16) | % of hydrolysis T7 product (hNudt16) [%] | Tm (at 100 μM of ligand) (murine eIF4E) [°C] | IC50 [3] [µM] | translation level in comparison to m^7GpppG-capped transcript ([1]; RRL) [%] | Relative translation efficiency ([1]; listed as m2^7,3'-OGpppG) | ΔTm (at 100 μM of ligand) (murine eIF4E) | ΔTm (at 100 μM of ligand) (murine eIF4E; listed as m2^7,3'OGpppG) [°C]
Cn1c[n+]([C@@H]2O[C@H](COP(=O)(O)OP(=O)([O-])OP(=O)(O)OC[C@H]3O[C@@H](n4cnc5c(=O)[nH]c(N)nc54)[C@H](O)[C@@H]3O)[C@@H](O)[C@H]2O)c2nc(N)[nH]c(=O)c21 [m^7GpppG] | 74.3 ± 3.5 | 1 | 1 | 11.4 ± 2.4 | 45.74% | 32.24 | 48.10 | 8.94 ± 0.86 | – | – | – | –
Nc1nc2c(ncn2[C@@H]2O[C@H](COP(=O)(O)OP(=O)(O)OP(=O)(O)OC[C@H]3O[C@@H](n4cnc5c(=O)[nH]c(N)nc54)[C@H](O)[C@@H]3O)[C@@H](O)[C@H]2O)c(=O)[nH]1 [GpppG] | 85.3 ± 0.8 | – | – | – | 86.2 ± 3.9% and 86.18% | 82.06 | – | – | – | – | – | –
Nc1nc2c(ncn2[C@@H]2O[C@H](COP(=O)(O)OP(=O)(O)OP(=O)(O)OC[C@H]3O[C@@H](n4cnc5c(N)ncnc54)[C@H](O)[C@@H]3O)[C@@H](O)[C@H]2O)c(=O)[nH]1 [ApppG] | – | 0 | 0.09 ± 0.06 | – | – | – | 38.62 | – | ~10 | – | – | –
CO[C@H]1[C@@H](O)[C@H]([n+]2cn(C)c3c(=O)[nH]c(N)nc32)O[C@@H]1COP(=O)([O-])OP(=O)(O)OP(=O)(O)OC[C@H]1O[C@@H](n2cnc3c(=O)[nH]c(N)nc32)[C@H](O)[C@@H]1O [m2^7,3′OGpppG] | 65.8 ± 2.4 | 1.53 ± 0.20 | 1.47 | – | 8.7 ± 2.0% | 4.81 | 47.53 | – | – | 1.47 ± 0.17 | around 10 °C | 9.11
